Experimental data published in ChEMBL document CHEMBL1125054, “1-(aminoalkyl)-2-phenylindoles as novel pure estrogen antagonists” (J Med Chem, 1990).

Assays:
[1] = biological target: T1, Estrogen receptor (Mus musculus) (UniProt O08537+P19785); experiment: Anti-uterotrophic effect in mice at 25 ug; format: functional
Procedure, shortened: (§1)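 Immature female NMRI mice (20 days old), groups of 6-10, injected sc in olive oil (100 μL/animal) on three consecutive days with test compound plus 0.4 μg estrone per animal and day. Killed 24 h after last injection; uteri fixed in Bouin solution, dried at 100 °C for 24 h. Relative uterine weight = uterine dry weight (mg)/body weight (g) × 100; mean of six animals ± SD.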

[2] = biological target: T1, Estrogen receptor (Mus musculus); experiment: Uterotrophic effect in mice at 1 ug; format: functional, tissue-based; conditions: Uterus
Procedure, shortened: (§2)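 Immature NMRI female mice, 20 days old, groups of 6-10, received test compound in olive oil (100 μL/animal) sc on three consecutive days; vehicle controls were included. At 24 h after the last dose, uteri were fixed in Bouin solution and dried at 100 °C for 24 h. Read-out was uterine dry weight (mg)/body weight (g) × 100, mean of six animals ± SD.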

[3] = biological target: Estrogen receptor (Bos taurus) (UniProt Q9XSB5+P49884); experiment: Relative binding affinity to calf uterine estrogen receptor; format: protein assay
Procedure, shortened: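 Calf uterine cytosol (105000g supernatant, 3 mg/mL protein in the assay) in Tris/EDTA/NaN3 buffer pH 7.5, with 5 nM 17β-[3H]estradiol and competitor at 10^-9–10^-5 M. Incubated 18 h at 4 °C; bound and free ligand separated with dextran-coated charcoal. Nonspecific binding defined with 5 μM estradiol. RBA = ratio of molar concentrations of estradiol and compound giving 50% displacement × 100.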

[4] = biological target: T1, Estrogen receptor (Mus musculus); experiment: Uterotrophic effect in mice at 125 ug; format: functional, tissue-based; conditions: Uterus; procedure, shortened: as §2
[5] = biological target: T1, Estrogen receptor (Mus musculus); experiment: Percent inhibition of uterotrophic effect in mice at 125 ug dose; format: functional
Procedure, shortened: (§3)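 Mice were immature female NMRI (20 days old) given sc injections in olive oil on three consecutive days, each containing 0.4 μg estrone plus test compound. Uteri were weighed dry 24 h after the last injection. Antagonism (%) = 100 − [(W_S,T − W_V)/(W_S − W_V) × 100], with relative uterine weights from estrone+compound, estrone alone and vehicle controls. Significance was tested by Mann-Whitney U test.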

[6] = biological target: T1, Estrogen receptor (Mus musculus); experiment: Anti-uterotrophic effect in mice at 125 ug; format: functional; procedure, shortened: as §1
[7] = biological target: T1, Estrogen receptor (Mus musculus); experiment: Percent inhibition of uterotrophic effect in mice at 25 ug dose; format: functional; procedure, shortened: as §3
[8] = biological target: T1, Estrogen receptor (Mus musculus); experiment: Anti-uterotrophic effect in mice at 1 ug; format: functional; procedure, shortened: as §1
[9] = biological target: T1, Estrogen receptor (Mus musculus); experiment: Anti-uterotrophic effect in mice at 5 ug; format: functional; procedure, shortened: as §1
[10] = biological target: T1, Estrogen receptor (Mus musculus); experiment: Uterotrophic effect in mice at 25 ug; format: functional, tissue-based; conditions: Uterus; procedure, shortened: as §2
[11] = biological target: T1, Estrogen receptor (Mus musculus); experiment: Uterotrophic effect in mice at 5 ug; format: functional, tissue-based; conditions: Uterus; procedure, shortened: as §2
[12] = biological target: T1, Estrogen receptor (Mus musculus); experiment: Percent inhibition of uterotrophic effect in mice at 5 ug dose; format: functional; procedure, shortened: as §3
[13] = biological target: T1, Estrogen receptor (Mus musculus); experiment: Percent inhibition of uterotrophic effect in mice at 1 ug dose; format: functional; procedure, shortened: as §3

T1 sequence (O08537 whole entry, looked up): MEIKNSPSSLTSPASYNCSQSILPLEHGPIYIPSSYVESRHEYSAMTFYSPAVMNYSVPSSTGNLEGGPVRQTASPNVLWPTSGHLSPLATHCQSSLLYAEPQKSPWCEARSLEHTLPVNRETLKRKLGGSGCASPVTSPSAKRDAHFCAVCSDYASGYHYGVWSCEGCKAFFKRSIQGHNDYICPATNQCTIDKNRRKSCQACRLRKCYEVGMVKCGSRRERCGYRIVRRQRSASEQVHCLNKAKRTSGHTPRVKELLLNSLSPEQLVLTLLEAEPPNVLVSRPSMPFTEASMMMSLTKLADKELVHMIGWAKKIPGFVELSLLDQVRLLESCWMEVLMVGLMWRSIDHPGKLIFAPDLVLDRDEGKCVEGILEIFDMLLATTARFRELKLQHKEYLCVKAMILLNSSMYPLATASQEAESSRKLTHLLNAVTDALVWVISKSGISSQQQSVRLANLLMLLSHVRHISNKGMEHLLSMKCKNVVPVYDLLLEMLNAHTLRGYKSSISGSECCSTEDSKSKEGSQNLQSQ
T1 sequence (P19785 whole entry, looked up): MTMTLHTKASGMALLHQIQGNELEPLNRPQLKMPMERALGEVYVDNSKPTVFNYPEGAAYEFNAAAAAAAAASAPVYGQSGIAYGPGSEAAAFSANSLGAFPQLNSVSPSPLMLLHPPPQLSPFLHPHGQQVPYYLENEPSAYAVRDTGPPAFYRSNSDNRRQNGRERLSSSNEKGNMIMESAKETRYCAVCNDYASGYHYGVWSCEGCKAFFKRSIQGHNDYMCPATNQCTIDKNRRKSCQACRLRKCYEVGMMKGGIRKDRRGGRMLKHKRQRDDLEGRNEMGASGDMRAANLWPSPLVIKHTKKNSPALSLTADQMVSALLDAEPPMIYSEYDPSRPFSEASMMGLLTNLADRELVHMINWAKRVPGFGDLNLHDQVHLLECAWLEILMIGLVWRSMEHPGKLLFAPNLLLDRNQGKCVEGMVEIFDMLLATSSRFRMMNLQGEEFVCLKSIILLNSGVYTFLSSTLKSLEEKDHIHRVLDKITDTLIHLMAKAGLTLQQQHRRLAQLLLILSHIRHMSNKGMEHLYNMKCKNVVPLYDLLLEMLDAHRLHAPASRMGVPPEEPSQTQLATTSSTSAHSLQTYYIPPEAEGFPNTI

SMILES	Relative uterine weight [1]	Relative uterine weight [2]	relative binding affinity (RBA) [3]	Relative uterine weight [4]	inhibition [5]	Relative uterine weight [6]	inhibition [7]	Relative uterine weight [8]	Relative uterine weight [9]	Relative uterine weight [10]	Relative uterine weight [11]	inhibition [12]	inhibition [13]
Oc1ccc(C2=Cc3cc(O)ccc3C2CCCCCCN2CCCCC2)cc1 (stereo unspecified)	–	–	1.3	–	–	–	–	–	–	–	–	–	–
CC1=C(c2ccc(O)cc2)C(CCCCN2CCCC2)c2ccc(O)cc21 (stereo unspecified)	16.2	7.6	3.6	6.4	53%	25.5	78%	43.7	47.6	6.4	8	–	5%
CC1=C(c2ccc(O)cc2)C(CCCCCCCCN2CCCC2)c2ccc(O)cc21 (stereo unspecified)	–	–	7.6	–	–	–	–	–	–	–	–	–	–
CC1=C(c2ccc(O)cc2)C(CCCCCCN2CCCC2)c2ccc(O)cc21 (stereo unspecified)	14.4	12.5	–	14.1	117%	8.9	103%	45.8	15.4	13.9	9	100%	20%
Oc1ccc(C2=Cc3cc(O)ccc3C2CCCCCCN2CCCC2)cc1 (stereo unspecified)	–	–	2.3	–	–	–	–	–	–	–	–	–	–
CC1=C(c2ccc(O)cc2)C(CCCCCCN2CCOCC2)c2ccc(O)cc21 (stereo unspecified)	47.7	–	10	17.4	102%	18	18%	–	51.2	21.8	19.5	8%	–
CC1=C(c2ccc(O)cc2)C(CCCCCCN2CCCCC2)c2ccc(O)cc21 (stereo unspecified)	–	–	23	24.7	98%	22.3	–	–	28.9	21.4	19.7	71%	–

Further lines, results first:

Relative uterine weight [1]	Relative uterine weight [2]	relative binding affinity (RBA) [3]	Relative uterine weight [4]	inhibition [5]	Relative uterine weight [6]	inhibition [7]	Relative uterine weight [8]	Relative uterine weight [9]	Relative uterine weight [10]	Relative uterine weight [11]	inhibition [12]	inhibition [13]	SMILES
15	10.9	25	16.9	99%	16.2	102%	65.9	30.1	12.4	11.9	68%	–	CC1=C(c2ccc(O)cc2)C(CCCCCCN)c2ccc(O)cc21 (stereo unspecified)
–	–	12	–	–	–	–	–	–	–	–	–	–	CC1=C(c2ccc(O)cc2)C(CCCCCCN(C)C)c2ccc(O)cc21 (stereo unspecified)
–	14.4	27	34	59%	33.7	–	–	38.1	–	22.8	49%	–	CNCCCCCCC1C(c2ccc(O)cc2)=C(C)c2cc(O)ccc21 (stereo unspecified)
–	–	11	–	–	–	–	–	–	–	–	–	–	CC1=C(c2ccc(O)cc2)C(CCCCCCCN)c2ccc(O)cc21 (stereo unspecified)
52.5	–	14	22.4	61%	30.9	–	–	46	18.2	16.1	23%	–	CCN(CC)CCCCCCC1C(c2ccc(O)cc2)=C(C)c2cc(O)ccc21 (stereo unspecified)
44.6	–	15	34	51%	40.8	43%	–	53.2	23.6	17.8	25%	–	CC1=C(c2ccc(O)cc2)C(CCCCCCNCc2ccccc2)c2ccc(O)cc21 (stereo unspecified)
